Reference: ChEMBL document CHEMBL1143066, “Characterization and optimization of selective, nonpeptidic inhibitors of cathepsin S with an unprecedented binding mode” (J Med Chem, 2007)

Key:
Format in all cases: functional
[1] = substrate: Cc1c(CC(=O)O)c(=O)oc2cc(NC(=O)COc3ccccc3-c3ccc(CC4CCCCC4)c(F)c3F)ccc12; test: (§1) Activity of cathepsin S assessed as substrate cleavage efficiency
How it was run: (§2)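 Cathepsin S at 37 °C in pH 6.1 100 mM sodium phosphate, 100 mM NaCl, 1 mM DTT, 1 mM EDTA, 0.001% Tween-20. AMCA substrate added from DMSO at ≥6-fold below its K_M. Run in duplicate with and without enzyme. Fluorescence (ex 370/em 455 nm) read over up to 15 min. Slope gave V_max/K_M; k_cat/K_M used AMCA calibration and E-64c-titrated enzyme concentration.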

[2] = substrate: COc1ccc(-c2ccccc2OCC(=O)Nc2ccc3c(C)c(CC(=O)O)c(=O)oc3c2)c(F)c1F; test: as §1; how it was run: as §2
[3] = substrate: Cc1c(CC(=O)O)c(=O)oc2cc(NC(=O)COc3ccccc3-c3ccc(CC(C)C)c(F)c3F)ccc12; test: as §1; how it was run: as §2
[4] = substrate: Cc1c(CC(=O)O)c(=O)oc2cc(NC(=O)COc3ccccc3-c3ccc(F)c(F)c3F)ccc12; test: as §1; how it was run: as §2
[5] = substrate: CCCCc1ccc(-c2ccccc2OCC(=O)Nc2ccc3c(C)c(CC(=O)O)c(=O)oc3c2)c(F)c1F; test: as §1; how it was run: as §2
[6] = substrate: CCc1ccc(-c2ccccc2OCC(=O)Nc2ccc3c(C)c(CC(=O)O)c(=O)oc3c2)c(F)c1F; test: as §1; how it was run: as §2
[7] = substrate: CCCc1ccc(-c2ccccc2OCC(=O)Nc2ccc3c(C)c(CC(=O)O)c(=O)oc3c2)c(F)c1F; test: as §1; how it was run: as §2

B1: Cathepsin S (Homo sapiens), P25774 (protein)
chain: MKRLVCVLLVCSSAVAQLHKDPTLDHHWHLWKKTYGKQYKEKNEEAVRRLIWEKNLKFVMLHNLEHSMGMHSYDLGMNHLGDMTSEEVMSLMSSLRVPSQWQRNITYKSNPNRILPDSVDWREKGCVTEVKYQGSCGACWAFSAVGALEAQLKLKTGKLVSLSAQNLVDCSTEKYGNKGCNGGFMTTAFQYIIDNKGIDSDASYPYKAMDQKCQYDSKYRAATCSKYTELPYGREDVLKEAVANKGPVSVGVDARHPSFFLYRSGVYYEPSCTQNVNHGVLVVGYGDLNGKEYWLVKNSWGHNFGEEGYIRMARNKGNHCGIASFPSYPEI
Q: Which kcat/Km [1] does the source give for B1 here?
A: Its kcat/Km is 15700 M⁻¹ s⁻¹.

Q: And the kcat/Km [2]?
A: Its kcat/Km is 2700 M⁻¹ s⁻¹.

Q: What about the kcat/Km [3] of the same protein?
A: The kcat/Km was 288000 M⁻¹ s⁻¹.

Q: And the kcat/Km [4]?
A: The kcat/Km was 27000 M⁻¹ s⁻¹.

Q: What about the kcat/Km [5] of the same protein?
A: The kcat/Km was 85000 M⁻¹ s⁻¹.

Q: What about the kcat/Km [6] of the same protein?
A: Its kcat/Km is 25900 M⁻¹ s⁻¹.

Q: What about the kcat/Km [7] of the same protein?
A: The kcat/Km was 145000 M⁻¹ s⁻¹.
